{"source": "ChEMBL document CHEMBL1148154", "about": "“New secondary metabolites from the marine endophytic fungus Apiospora montagnei” (J Nat Prod, 2004)", "key": {"[1]": {"test": "Cytotoxicity against human HM02 cells", "format": "functional", "method_in_brief": "(§1)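 Human tumour lines were HM02 (gastric adenocarcinoma), HepG2 (hepatocellular carcinoma) and MCF7 (breast adenocarcinoma), run following NCI standards. Read-outs were total growth inhibition (TGI) and LC50, defined as a 50% reduction of the initial cell number, in µg/mL. Single-level testing was done at 10 µg/mL.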"}, "[2]": {"test_system": "HepG2", "test": "Cytotoxicity against human HepG2 cells", "format": "functional", "method_in_brief": "as §1"}, "[3]": {"test_system": "MCF7", "test": "Cytotoxicity against human MCF7 cells", "format": "functional", "method_in_brief": "as §1"}, "[4]": {"test_system": "P388", "test": "Cytotoxicity against mouse P388 cells", "format": "functional", "details": "read-out: ED50 (the source's name)"}, "[5]": {"test_system": "Priestia megaterium", "test": "Antibacterial activity against Bacillus megaterium at 50 ug/disk by agar diffusion assay", "format": "functional, organism-based"}, "[6]": {"test_system": "Escherichia coli", "test": "Antibacterial activity against Escherichia coli at 50 ug/disk by agar diffusion assay", "format": "functional, organism-based"}, "[7]": {"test_system": "Microbotryum violaceum", "test": "Antifungal activity against Microbotryum violaceum at 50 ug/disk by agar diffusion assay", "format": "functional, organism-based"}, "[8]": {"test_system": "Aspergillus pseudoglaucus", "test": "Antifungal activity against Eurotium repens at 50 ug/disk by agar diffusion assay", "format": "functional, organism-based"}, "[9]": {"test_system": "Mycotypha microspora", "test": "Antifungal activity against Mycotypha microspora at 50 ug/disk by agar diffusion assay", "format": "functional, organism-based"}, "[10]": {"test_system": "[Chlorella] fusca", "test": "Antialgal activity against 'Chlorella' fusca at 50 ug/disk by agar diffusion assay", "format": "functional, organism-based", "details": "Scenedesmus fuscus"}, "[11]": {"test_system": "Artemia", "test": "Toxicity in brine shrimp", "format": "organism-based", "details": "in vivo"}, "[12]": {"test_system": "HM02", "test": "Cytotoxicity against human HM02 cells at 10 ug/ml", "format": "functional, cell-based", "method_in_brief": "as §1"}, "[13]": {"test_system": "HepG2", "test": "Cytotoxicity against human HepG2 cells at 10 ug/ml", "format": "functional, cell-based", "method_in_brief": "as §1"}, "[14]": {"test_system": "MCF7", "test": "Cytotoxicity against human MCF7 cells at 10 ug/ml", "format": "functional, cell-based", "method_in_brief": "as §1"}, "[15]": {"details": "read-out: LC50 (the source's name)"}}, "note": "Activity calls are given as the source filed them.", "data": [{"molecule": "O=C1C(CO)=C[C@H](O)[C@H]2O[C@@H]12", "values": [{"measurement": "GI50", "setting": "[1]", "value": 0.7, "unit": "µg/mL"}, {"measurement": "TGI", "setting": "[1]", "value": 1, "unit": "µg/mL"}, {"measurement": "CC50", "setting": "[1]; [15]", "value": "> 10", "unit": "µg/mL"}, {"measurement": "GI50", "setting": "[2]", "value": 0.75, "unit": "µg/mL"}, {"measurement": "TGI", "setting": "[2]", "value": 4.6, "unit": "µg/mL"}, {"measurement": "CC50", "setting": "[2]; [15]", "value": "> 10", "unit": "µg/mL"}, {"measurement": "GI50", "setting": "[3]", "value": 0.8, "unit": "µg/mL"}, {"measurement": "TGI", "setting": "[3]", "value": 1.5, "unit": "µg/mL"}, {"measurement": "CC50", "setting": "[3]; [15]", "value": 3.6, "unit": "µg/mL"}, {"measurement": "EC50", "setting": "[4]", "value": 0.2, "unit": "µg/mL"}, {"measurement": "Activity", "setting": "[5]", "value": "inactive"}, {"measurement": "Activity", "setting": "[6]", "value": "inactive"}, {"measurement": "Activity", "setting": "[7]", "value": "inactive"}, {"measurement": "Activity", "setting": "[8]", "value": "inactive"}, {"measurement": "Activity", "setting": "[9]", "value": "inactive"}, {"measurement": "Activity", "setting": "[10]", "value": "inactive"}, {"measurement": "Activity", "setting": "[11]", "value": "Toxic"}]}, {"molecule": "C[C@@H]1C=C[C@@H]2C[C@H](CO)CC[C@H]2[C@@H]1C(=O)O", "values": [{"measurement": "Activity", "setting": "[5]", "value": "inactive"}, {"measurement": "Activity", "setting": "[6]", "value": "inactive"}, {"measurement": "Activity", "setting": "[7]", "value": "inactive"}, {"measurement": "Activity", "setting": "[8]", "value": "inactive"}, {"measurement": "Activity", "setting": "[9]", "value": "inactive"}, {"measurement": "Activity", "setting": "[10]", "value": "inactive"}]}, {"molecule": "C=C[C@@]1(C)C=C2C(=O)C(O)=C3[C@](C)(C(=O)O)CC[C@@H]4C[C@]34[C@]2(O)C(=O)C1", "values": [{"measurement": "Activity", "setting": "[12]", "value": "inactive"}, {"measurement": "Activity", "setting": "[13]", "value": "inactive"}, {"measurement": "Activity", "setting": "[14]", "value": "inactive"}, {"measurement": "Activity", "setting": "[5]", "value": "inactive"}, {"measurement": "Activity", "setting": "[6]", "value": "inactive"}, {"measurement": "Activity", "setting": "[7]", "value": "inactive"}, {"measurement": "Activity", "setting": "[8]", "value": "inactive"}, {"measurement": "Activity", "setting": "[9]", "value": "inactive"}, {"measurement": "Activity", "setting": "[10]", "value": "inactive"}]}, {"molecule": "C=C(C(=O)O)C(CCCCC(C)O)C(=O)OC", "note": "(centres undefined)", "values": [{"measurement": "Activity", "setting": "[5]", "value": "inactive"}, {"measurement": "Activity", "setting": "[6]", "value": "inactive"}, {"measurement": "Activity", "setting": "[7]", "value": "inactive"}, {"measurement": "Activity", "setting": "[8]", "value": "inactive"}, {"measurement": "Activity", "setting": "[9]", "value": "inactive"}, {"measurement": "Activity", "setting": "[10]", "value": "inactive"}]}, {"molecule": "C=C(C(=O)O)C(CCCCCC)C(=O)O", "note": "(centres undefined)", "values": [{"measurement": "Activity", "setting": "[5]", "value": "inactive"}, {"measurement": "Activity", "setting": "[6]", "value": "inactive"}, {"measurement": "Activity", "setting": "[7]", "value": "inactive"}, {"measurement": "Activity", "setting": "[8]", "value": "inactive"}, {"measurement": "Activity", "setting": "[9]", "value": "inactive"}, {"measurement": "Activity", "setting": "[10]", "value": "inactive"}]}]}
